Test results as given in ChEMBL document CHEMBL1125880, “Structure-activity relationship of miltirone, an active central benzodiazepine receptor ligand isolated from Salvia miltiorrhiza Bunge (Danshen)” (J Med Chem, 1991).

Biological target: GABA-A receptor; anion channel
Assay: Potency related to miltirone (1) at the central benzodiazepine receptor was determined using [3H]flunitrazepam as radioligand
Assay type: protein-complex assay
Outline: (§1)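 Calf cerebral cortical membranes incubated 45 min at 0 °C with [³H]flunitrazepam (1 nM) in 50 mM Tris-HCl pH 7.4, final volume 500 μL. Terminated by dilution with ice-cold buffer, rapid GF/B filtration and washes; filter radioactivity counted by liquid scintillation. Nonspecific binding defined with 10 μM diazepam. IC50 = concentration giving 50% inhibition of specific binding; mean ± SD of (n) determinations in duplicate. Unstable compounds tested immediately after preparation.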

Row | SMILES | IC50 [µM]
1 | CCN(CC)C(=O)c1cccc2c1C(=O)C(=O)C(C(C)C)=C2 | > 30
2 | CCc1cccc2c1C(=O)C(=O)C(C(C)C)=C2 | > 200
3 | CC(C)C1=Cc2ccc3c(c2C(=O)C1=O)CCCC3(C)O (stereo not drawn) | 2
4 | CC(C)C1=Cc2ccccc2C(=O)C1=O | > 50
5 | CC(C)C1=Cc2cccc(C(=O)O)c2C(=O)C1=O | 4.3
6 | CC(C)C1=Cc2ccc3c(c2C(=O)C1=O)CCCC(=O)N3 | 0.32
7 | CC(C)C1=Cc2ccc3c(c2C(=O)C1=O)CCCCCC3 | 0.31
8 | CC(C)C1=Cc2ccc3c(c2C(=O)C1=O)CC[C@H](O)[C@]3(C)O | 15
9 | CC(C)C1=Cc2ccc3c(c2C(=O)C1=O)CCCCC3 | 0.23
10 | CC(C)C1=Cc2ccc3c(c2C(=O)C1=O)CCCC3(C)C [MILTIRONE] | 0.3

More lines, now with the values ahead:

Row | IC50 [µM] | SMILES
11 | 17 | CC(C)C1=Cc2ccc3c(c2C(=O)C1=O)CC[C@@H](O)[C@]3(C)O
12 | 10 | CC1(C)CCCc2c1ccc1c2C(=O)C(=O)C=C1
13 | 9.1 | CC(C)C1=Cc2ncc3c(c2C(=O)C1=O)CCCC3
14 | 0.9 | CC(C)C1=Cc2ccc3c(c2C(=O)C1=O)CCCC3
15 | 0.05 | CC(C)C1=Cc2cc3c4c(c2C(=O)C1=O)CCCC4CC3 (stereo not drawn)
16 | > 140 | CC(C)C1=CC2=C(CCCC2)C(=O)C1=O
17 | > 40 | Cc1cc2ccc3c(c2oc1=O)CCCC3
18 | 0.4 | CC1=Cc2ccc3c(c2C(=O)C1=O)CCCC3(C)C
19 | 0.56 | CC(C)C1=Cc2ccc3c(c2C(=O)C1=O)CCCC3=O

Biological target: GABA-A receptor; anion channel
Assay: inhibition of [3H]flunitrazepam binding to GABA-A central Benzodiazepine receptor of bovine cerebral cortex membrane
Assay type: tissue-based, Bos taurus
Outline: as §1

Row | SMILES | IC50 [µM]
20 | C=Cc1cccc2c1C(=O)C(=O)C(C(C)C)=C2 | > 40
21 | CC(C)C1=Cc2cccc(-c3ccccc3)c2C(=O)C1=O | 20
22 | CC1=CCCc2c1ccc1c2C(=O)C(=O)C(C(C)C)=C1 | 4.4
23 | O=C1C=Cc2ccc3c(c2C1=O)CCCC3 | 20
